Tests used:
Design in all cases: scale not given: the % may be the effect or the level left
SW-620 = assay: Antitumor activity against human SW620 cells assessed as reduction of cell growth at 10 uM after 48 hrs by SRB assay; assay type: functional
Procedure, shortened: (§1)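 NCI-60 one-dose primary screen at 10^-5 M final. Cells grown in RPMI 1640 with 5% FBS and 2 mM L-glutamine, plated at 5000–40,000 cells/well and preincubated 24 h at 37 °C, 5% CO2. Drug stocks in DMSO, diluted in medium with gentamicin. Exposure 48 h, then fixed in situ with TCA (10% final) for 60 min at 4 °C. Stained with 0.4% SRB in 1% acetic acid, bound dye solubilized in 10 mM trizma base, absorbance read at 515 nm. Reported as mean growth percent; negative values indicate cell kill.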

SK-MEL-28 = assay: Antitumor activity against human SK-MEL-28 cells assessed as reduction of cell growth at 10 uM after 48 hrs by SRB assay; assay type: functional
Procedure, shortened: (§2)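 NCI 60-cell-line primary screen, single dose 10^-5 M (final). Cells grown in RPMI 1640 with 5% FBS and 2 mM L-glutamine, seeded at 5000–40,000 cells/well and preincubated 24 h at 37 °C, 5% CO2. Compound is dissolved in DMSO, diluted in medium with gentamicin, and exposed 48 h. Cells are fixed with 10% TCA (final) and stained with 0.4% SRB; absorbance is read at 515 nm. Readout is growth percentage.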

U-251 = assay: Antitumor activity against human U251 cells assessed as reduction of cell growth at 10 uM after 48 hrs by SRB assay; assay type: functional; procedure, shortened: as §1
[1] = Antitumor activity against human 786-O cells assessed as reduction of cell growth at 10 uM after 48 hrs by SRB assay; assay type: functional, 786-0; procedure, shortened: as §2
BT-549 = assay: Antitumor activity against human BT-549 cells assessed as reduction of cell growth at 10 uM after 48 hrs by SRB assay; assay type: functional; procedure, shortened: as §2
[2] = Antitumor activity against human Hs 578T cells assessed as reduction of cell growth at 10 uM after 48 hrs by SRB assay; assay type: functional; procedure, shortened: as §2
HOP-92 = assay: Antitumor activity against human HOP-92 cells assessed as reduction of cell growth at 10 uM after 48 hrs by SRB assay; assay type: functional; procedure, shortened: as §2
MCF7 [3] = assay: Antitumor activity against human MCF7 cells assessed as reduction of cell growth at 10 uM after 48 hrs by SRB assay; assay type: functional; procedure, shortened: as §2
NCI-H226 = assay: Antitumor activity against human NCI-H226 cells assessed as reduction of cell growth at 10 uM after 48 hrs by SRB assay; assay type: functional; procedure, shortened: as §2
HCC 2998 = assay: Antitumor activity against human HCC2998 cells assessed as reduction of cell growth at 10 uM after 48 hrs by SRB assay; assay type: functional; procedure, shortened: as §2
LOX IMVI = assay: Antitumor activity against human LOXIMVI cells assessed as reduction of cell growth at 10 uM after 48 hrs by SRB assay; assay type: functional; procedure, shortened: as §2
MDA-MB-231 = assay: Antitumor activity against human MDA-MB-231/ATCC cells assessed as reduction of cell growth at 10 uM after 48 hrs by SRB assay; assay type: functional; procedure, shortened: as §2
SNB-19 = assay: Antitumor activity against human SNB-19 cells assessed as reduction of cell growth at 10 uM after 48 hrs by SRB assay; assay type: functional; procedure, shortened: as §2
OVCAR-8 = assay: Antitumor activity against human OVCAR8 cells assessed as reduction of cell growth at 10 uM after 48 hrs by SRB assay; assay type: functional; procedure, shortened: as §2
MCF7 [4] = assay: Antitumor activity against human doxorubicin-resistant MCF7 cells assessed as reduction of cell growth at 10 uM after 48 hrs by SRB assay; assay type: functional; procedure, shortened: as §1
OVCAR-5 = assay: Antitumor activity against human OVCAR5 cells assessed as reduction of cell growth at 10 uM after 48 hrs by SRB assay; assay type: functional; procedure, shortened: as §2
HT-29 = assay: Antitumor activity against human HT-29 cells assessed as reduction of cell growth at 10 uM after 48 hrs by SRB assay; assay type: functional; procedure, shortened: as §2
HCT-15 = assay: Antitumor activity against human HCT-15 cells assessed as reduction of cell growth at 10 uM after 48 hrs by SRB assay; assay type: functional; procedure, shortened: as §2
HOP-62 = assay: Antitumor activity against human HOP-62 cells assessed as reduction of cell growth at 10 uM after 48 hrs by SRB assay; assay type: functional; procedure, shortened: as §2
PC-3 = assay: Antitumor activity against human PC-3 cells assessed as reduction of cell growth at 10 uM after 48 hrs by SRB assay; assay type: functional; procedure, shortened: as §2
SK-OV-3 = assay: Antitumor activity against human SKOV3 cells assessed as reduction of cell growth at 10 uM after 48 hrs by SRB assay; assay type: functional; procedure, shortened: as §2
SF-539 = assay: Antitumor activity against human SF-539 cells assessed as reduction of cell growth at 10 uM after 48 hrs by SRB assay; assay type: functional; procedure, shortened: as §2
ACHN = assay: Antitumor activity against human ACHN cells assessed as reduction of cell growth at 10 uM after 48 hrs by SRB assay; assay type: functional; procedure, shortened: as §2
SK-MEL-5 = assay: Antitumor activity against human SK-MEL-5 cells assessed as reduction of cell growth at 10 uM after 48 hrs by SRB assay; assay type: functional; procedure, shortened: as §2
T47D = assay: Antitumor activity against human T47D cells assessed as reduction of cell growth at 10 uM after 48 hrs by SRB assay; assay type: functional; procedure, shortened: as §1
SF-268 = assay: Antitumor activity against human SF-268 cells assessed as reduction of cell growth at 10 uM after 48 hrs by SRB assay; assay type: functional; procedure, shortened: as §2
NCI-H23 = assay: Antitumor activity against human NCI-H23 cells assessed as reduction of cell growth at 10 uM after 48 hrs by SRB assay; assay type: functional; procedure, shortened: as §2
KM12 = assay: Antitumor activity against human KM12 cells assessed as reduction of cell growth at 10 uM after 48 hrs by SRB assay; assay type: functional; procedure, shortened: as §2
SNB-75 = assay: Antitumor activity against human SNB75 cells assessed as reduction of cell growth at 10 uM after 48 hrs by SRB assay; assay type: functional; procedure, shortened: as §2
HL-60(TB) = assay: Antitumor activity against human HL-60(TB) cells assessed as reduction of cell growth at 10 uM after 48 hrs by SRB assay; assay type: functional; procedure, shortened: as §2
RXF 393 = assay: Antitumor activity against human RXF 393 cells assessed as reduction of cell growth at 10 uM after 48 hrs by SRB assay; assay type: functional; procedure, shortened: as §2
K562 = assay: Antitumor activity against human K-562 cells assessed as reduction of cell growth at 10 uM after 48 hrs by SRB assay; assay type: functional; procedure, shortened: as §2
UACC-257 = assay: Antitumor activity against human UACC-257 cells assessed as reduction of cell growth at 10 uM after 48 hrs by SRB assay; assay type: functional; procedure, shortened: as §1
SN12C = assay: Antitumor activity against human SN12C cells assessed as reduction of cell growth at 10 uM after 48 hrs by SRB assay; assay type: functional; procedure, shortened: as §2
OVCAR-4 = assay: Antitumor activity against human OVCAR4 cells assessed as reduction of cell growth at 10 uM after 48 hrs by SRB assay; assay type: functional; procedure, shortened: as §2
IGROV-1 = assay: Antitumor activity against human IGROV1 cells assessed as reduction of cell growth at 10 uM after 48 hrs by SRB assay; assay type: functional; procedure, shortened: as §2
CCRF-CEM = assay: Antitumor activity against human CCRF-CEM cells assessed as reduction of cell growth at 10 uM after 48 hrs by SRB assay; assay type: functional; procedure, shortened: as §2

`C[C@]12CCC(=O)C(Oc3ccccc3)=C1CC[C@@H]1[C@@H]2CC[C@]2(C)C(=O)CC[C@@H]12` showed an Activity (SW-620) of 120.45%, an Activity (SK-MEL-28) of 119.81% and an Activity (U-251) of 91.35%. The Activity [1] was 100.78%, the Activity (BT-549) was 110.1% and the Activity [2] was 103.5%. The Activity (HOP-92) was 87.06%, the Activity (MCF7 [3]) was 103.22% and the Activity (NCI-H226) was 96.55%. The Activity (HCC 2998) was 128.78%, the Activity (LOX IMVI) was 101.44% and the Activity (MDA-MB-231) was 109.86%. It also gave an Activity (SNB-19) of 114.92%, an Activity (OVCAR-8) of 93.48% and an Activity (MCF7 [4]) of 90.34%. For the same molecule, the Activity (OVCAR-5) was 97.47%, the Activity (HT-29) was 100.27% and the Activity (HCT-15) was 94.74%. The Activity (HOP-62) was 106.47%, the Activity (PC-3) was 89.25% and the Activity (SK-OV-3) was 117.4%. It also gave an Activity (SF-539) of 106.75%, an Activity (ACHN) of 105.72% and an Activity (SK-MEL-5) of 94.23%. The Activity (T47D) was 116.7%, the Activity (SF-268) was 113.44% and the Activity (NCI-H23) was 97.57%. For the same molecule, the Activity (KM12) was 115.72%, the Activity (SNB-75) was 91.11% and the Activity (HL-60(TB)) was 105.95%. For the same molecule, the Activity (RXF 393) was 107.93%, the Activity (K562) was 86.08% and the Activity (UACC-257) was 108.45%. For the same molecule, the Activity (SN12C) was 90.07%, the Activity (OVCAR-4) was 100.72% and the Activity (IGROV-1) was 55.73%. The Activity (CCRF-CEM) was 90.45%.

Molecule `CCOC1=C2CC[C@@H]3[C@H](CC[C@]4(C)C(=O)CC[C@@H]34)[C@@]2(C)CCC1=O` has an Activity (SW-620) of 120.57%, an Activity (SK-MEL-28) of 135.2% and an Activity [1] of 103.4%. It also gave an Activity (BT-549) of 93.87%, an Activity [2] of 118.13% and an Activity (HOP-92) of 92.93%. It also gave an Activity (MCF7 [3]) of 108.56%, an Activity (NCI-H226) of 98.58% and an Activity (HCC 2998) of 125.75%. For the same molecule, the Activity (LOX IMVI) was 100.3%, the Activity (MDA-MB-231) was 106.73% and the Activity (SNB-19) was 112.3%. For the same molecule, the Activity (OVCAR-8) was 98.96%, the Activity (MCF7 [4]) was 97.45% and the Activity (OVCAR-5) was 101.66%. It also gave an Activity (HT-29) of 98.16%, an Activity (HCT-15) of 110.45% and an Activity (HOP-62) of 103.52%. It also gave an Activity (PC-3) of 96.5%, an Activity (SK-OV-3) of 111.3% and an Activity (SF-539) of 111.3%. For the same molecule, the Activity (ACHN) was 105.1%, the Activity (SK-MEL-5) was 99.39% and the Activity (T47D) was 117.94%. For the same molecule, the Activity (SF-268) was 128.3%, the Activity (NCI-H23) was 101.11% and the Activity (KM12) was 123.89%. The Activity (SNB-75) was 79.71%, the Activity (HL-60(TB)) was 112.2% and the Activity (RXF 393) was 117.9%. It also gave an Activity (K562) of 94.09%, an Activity (UACC-257) of 117.1% and an Activity (SN12C) of 110.6%. For the same molecule, the Activity (OVCAR-4) was 96.98%, the Activity (IGROV-1) was 85.75% and the Activity (CCRF-CEM) was 91.63%.

Reference: ChEMBL document CHEMBL1142454, “Synthesis and evaluation of novel 4-amino-4,6-androstadiene-3,17-dione: an analog of formestane” (2008)
